# Key:
# [1] = system: A498; assay: Evaluated for the inhibitory concentration required to cause growth inhibition of A498Rem- renal cell line using the MTT Cytotoxicity Assay; format: functional, cell-based; settings: Homo sapiens
# Outline: (§1)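 MTT microculture tetrazolium growth assay on human cell lines and normal fibroblasts. Cells seeded at 1000 cells/well, with compound added 24 h after plating. Cultures then incubated a further 6 days at 37 °C before MTT read-out of growth versus untreated cells.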
# [2] = system: P388; assay: Evaluated in vivo for antineoplastic activity against P388 murine leukemia tumor […] after administering intra peritoneal injection at a dose of 13.12 mg/kg; format: functional, Mus musculus
# Outline: (§2)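 P388 leukemia-bearing mice, run through the NCI Developmental Therapeutics Program. Compound given ip once daily on 5 consecutive days. Activity read out as % T/C.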
# [3] = system: A673; assay: Evaluated for the inhibitory concentration required to cause growth inhibition of A673Mer+ sarcoma cell line using the MTT Cytotoxicity Assay; format: functional, cell-based; settings: Homo sapiens; outline: as §1
# [4] = system: CCD 19Lu; assay: Evaluated for the inhibitory concentration required to cause growth inhibition of CCD-19Lu fibroblasts cell line using the MTT Cytotoxicity Assay; format: functional, cell-based; settings: Homo sapiens; outline: as §1
# [5] = system: SK-MEL-5; assay: Evaluated for the inhibitory concentration required to cause growth inhibition of SK-MEL-5 melanoma cell line using the MTT Cytotoxicity Assay; format: functional, cell-based; settings: Homo sapiens; outline: as §1
# [6] = system: A 172; assay: Evaluated for the inhibitory concentration required to cause growth inhibition of A172Mer- cell line of central nervous system (CNS) using the MTT Cytotoxicity Assay; format: functional, cell-based; settings: Homo sapiens; outline: as §1
# [7] = system: A549; assay: Evaluated for the inhibitory concentration required to cause growth inhibition of A549Rem- cell line of lung using the MTT Cytotoxicity Assay; format: functional, cell-based; settings: Homo sapiens; outline: as §1
# [8] = system: P388; assay: Evaluated in vivo for antineoplastic activity against P388 murine leukemia tumor […] after administering intra peritoneal injection at a dose of 52.5 mg/kg; format: functional, Mus musculus; outline: as §2
# [9] = system: NCI-H322M; assay: Evaluated for the inhibitory concentration required to cause growth inhibition of H322M cell line of lung using the Microculture Tetrazolium (MTT) Cytotoxicity Assay; format: functional, cell-based; settings: Homo sapiens; outline: as §1
# [10] = system: DOD-1; assay: Evaluated for the inhibitory concentration required to cause growth inhibition of DOD-1 breast cell line using the MTT Cytotoxicity Assay; format: functional, cell-based; settings: Homo sapiens; outline: as §1
# [11] = system: TE-671; assay: Evaluated for the inhibitory concentration required to cause growth inhibition of TE-671 cell line of central nervous system (CNS)using the MTT Cytotoxicity Assay; format: functional, cell-based; settings: Homo sapiens; outline: as §1
# [12] = system: HOS-TE85; assay: Evaluated for the inhibitory concentration required to cause growth inhibition of TE85Mer+ sarcoma cell line using the MTT Cytotoxicity Assay; format: functional, cell-based; settings: Homo sapiens; outline: as §1
# [13] = system: MAR BEL fibroblasts cell line; assay: Evaluated for the inhibitory concentration required to cause growth inhibition of MAR BEL fibroblasts cell line using the MTT Cytotoxicity Assay; format: functional, cell-based; settings: Homo sapiens; outline: as §1
# [14] = system: U-251; assay: Evaluated for the inhibitory concentration required to cause growth inhibition of U251 cell line of central nervous system (CNS) using the MTT Cytotoxicity Assay; format: functional, cell-based; settings: Homo sapiens
# Outline: (§3)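 MTT cell-growth assay in human cell lines: cells harvested and seeded at 1000 cells/well in 96-well plates. Compound added after 24 h, then cultures incubated a further 6 days at 37 °C. Growth measured with and without agent.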
# [15] = system: A704; assay: Evaluated for the inhibitory concentration required to cause growth inhibition of A704Rem- renal cell line using the MTT Cytotoxicity Assay; format: functional, cell-based; settings: Homo sapiens; outline: as §1
# [16] = system: NCI-H522 (Homo sapiens); assay: Evaluated for the inhibitory concentration required to cause growth inhibition of H522 cell line of lung using the Microculture Tetrazolium (MTT) Cytotoxicity Assay
# [17] = system: NCI-H125; assay: Evaluated for the inhibitory concentration required to cause growth inhibition of H125 cell line of lung using the Microculture Tetrazolium (MTT) Cytotoxicity Assay; format: functional, cell-based; settings: Homo sapiens; outline: as §1
# [18] = system: OVCAR-3; assay: Evaluated for the inhibitory concentration required to cause growth inhibition of OVCAR-3 ovarian cell line using the MTT Cytotoxicity Assay; format: functional, cell-based; settings: Homo sapiens; outline: as §1
# [19] = system: OVCAR-4; assay: Evaluated for the inhibitory concentration required to cause growth inhibition of OVCAR-4 ovarian cell line using the MTT Cytotoxicity Assay; format: functional, cell-based; settings: Homo sapiens; outline: as §1
# [20] = system: NCI-H358; assay: Evaluated for the inhibitory concentration required to cause growth inhibition of H358M cell line of lung using the Microculture Tetrazolium (MTT) Cytotoxicity Assay; format: functional, cell-based; settings: Homo sapiens; outline: as §1
# [21] = system: NCI-H23; assay: Evaluated for the inhibitory concentration required to cause growth inhibition of H23 cell line of lung using the Microculture Tetrazolium (MTT) Cytotoxicity Assay; format: functional, cell-based; settings: Homo sapiens; outline: as §1
# [22] = system: Malme-3M; assay: Evaluated for the inhibitory concentration required to cause growth inhibition of MALME-3M melanoma cell line using the MTT Cytotoxicity Assay; format: functional, cell-based; settings: Homo sapiens; outline: as §1
# [23] = system: NCI-H460; assay: Evaluated for the inhibitory concentration required to cause growth inhibition of H460 cell line of lung using the Microculture Tetrazolium (MTT) Cytotoxicity Assay; format: functional, cell-based; settings: Homo sapiens; outline: as §1
# [24] = system: LOX IMVI; assay: Evaluated for the inhibitory concentration required to cause growth inhibition of LOX melanoma cell line using the MTT Cytotoxicity Assay; format: functional, cell-based; settings: Homo sapiens; outline: as §1
# [25] = system: MCF7; assay: Evaluated for the inhibitory concentration required to cause growth inhibition of MCF-7 breast cell line using the MTT Cytotoxicity Assay; format: functional, cell-based; settings: Homo sapiens; outline: as §1
# [26] = system: RPMI-7951; assay: Evaluated for the inhibitory concentration required to cause growth inhibition of RPMI7951 melanoma cell line using the MTT Cytotoxicity Assay; format: functional, cell-based; settings: Homo sapiens; outline: as §1
# [27] = system: P388; assay: Evaluated in vivo for antineoplastic activity against P388 murine leukemia tumor […] after administering intra peritoneal injection at a dose of 26.25 mg/kg; format: functional, Mus musculus; outline: as §2
# [28] = system: A-427; assay: Evaluated for the inhibitory concentration required to cause growth inhibition of A427Mer- cell line of lung using the MTT Cytotoxicity Assay; format: functional, cell-based; settings: Homo sapiens; outline: as §1
# [29] = system: WiDr; assay: Evaluated for the inhibitory concentration required to cause growth inhibition of WiDR colon cell line using the MTT Cytotoxicity Assay; format: functional, cell-based; settings: Homo sapiens; outline: as §3
# [30] = system: NCI/ADR-RES; assay: Evaluated for the inhibitory concentration required to cause growth inhibition of MCF-7ADR breast cell line using the MTT Cytotoxicity Assay; format: functional, cell-based; settings: Homo sapiens; outline: as §1
# [31] = Evaluated for the antineoplastic activity against LX-1 lung (small cell) tumor xenograft in nude mice after administering 3 injections (intra peritoneally) at a dose of 50 mg/kg; format: functional, Homo sapiens
# Outline: (§4)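 Nude mice bearing human tumor xenografts; compound given intraperitoneally as three injections at 4-day intervals. Antitumor activity expressed as % T/C at each dose level. Performed under the NCI Developmental Therapeutics Program.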
# [32] = system: L1210; assay: Evaluated for the antineoplastic activity against L1210 leukemia tumor xenograft in nude mice after administering 5 injections (intra peritoneally) at a dose of 60 mg/kg; format: functional, Mus musculus
# Outline: (§5)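 Mice bearing L1210 leukemia dosed intraperitoneally once daily for 5 successive days (five injections). Activity reported as % T/C at each dose. Performed under the NCI Developmental Therapeutics Program.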
# [33] = Evaluated for the antineoplastic activity against LOX amelanotic melanoma tumor xenograft in nude mice after administering 3 injections (intra peritoneally) at a dose of 25 mg/kg; format: functional, Homo sapiens; outline: as §4
# [34] = system: L1210; assay: Evaluated for the antineoplastic activity against L1210 leukemia tumor xenograft in nude mice after administering 5 injections (intra peritoneally) at a dose of 21.6 mg/kg; format: functional, Mus musculus; outline: as §5
# [35] = Evaluated for the antineoplastic activity against LX-1 lung (small cell) tumor xenograft in nude mice after administering 3 injections (intra peritoneally) at a dose of 100 mg/kg; format: functional, Homo sapiens; outline: as §4
# [36] = Evaluated for the antineoplastic activity against LOX amelanotic melanoma tumor xenograft in nude mice after administering 3 injections (intra peritoneally) at a dose of 50 mg/kg; format: functional, Homo sapiens; outline: as §4
# [37] = Evaluated for the antineoplastic activity against LOX amelanotic melanoma tumor xenograft in nude mice after administering 3 injections (intra peritoneally) at a dose of 12.5 mg/kg; format: functional, Homo sapiens; outline: as §4
# [38] = system: MX1; assay: Evaluated for the antineoplastic activity against MX-1 mammary tumor xenograft in nude mice after administering 3 injections (intra peritoneally) at a dose of 150 mg/kg; format: functional, Homo sapiens; outline: as §4
# [39] = Evaluated for the antineoplastic activity against M5 sarcoma tumor xenograft in nude mice after administering 4 injections (intra peritoneally) at a dose of 25 mg/kg; format: functional, Mus musculus
# Outline: (§6)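 M5 sarcoma-bearing mice given four intraperitoneal injections at 4-day intervals. Activity reported as % T/C per dose. Performed under the NCI Developmental Therapeutics Program.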
# [40] = Evaluated for the antineoplastic activity against M5 sarcoma tumor xenograft in nude mice after administering 4 injections (intra peritoneally) at a dose of 12.5 mg/kg; format: functional, Mus musculus; outline: as §6
# [41] = Evaluated for the antineoplastic activity against LOX amelanotic melanoma tumor xenograft in nude mice after administering 3 injections (intra peritoneally) at a dose of 100 mg/kg; format: functional, Homo sapiens; outline: as §4
# [42] = system: L1210; assay: Evaluated for the antineoplastic activity against L1210 leukemia tumor xenograft in nude mice after administering 5 injections (intra peritoneally) at a dose of 36 mg/kg; format: functional, Mus musculus; outline: as §5
# [43] = Evaluated for the antineoplastic activity against M5 sarcoma tumor xenograft in nude mice after administering 4 injections (intra peritoneally) at a dose of 50 mg/kg; format: functional, Mus musculus; outline: as §6
# [44] = system: A549; assay: Evaluated for the antineoplastic activity against A549 lung (nonsmall cell) tumor xenograft in nude mice after administering 3 injections (intra peritoneally) at a dose of 200 mg/kg; format: functional, Homo sapiens; outline: as §4
# [45] = Evaluated for the antineoplastic activity against LX-1 lung (small cell) tumor xenograft in nude mice after administering 3 injections (intra peritoneally) at a dose of 25 mg/kg; format: functional, Homo sapiens; outline: as §4
# [46] = system: MX1; assay: Evaluated for the antineoplastic activity against MX-1 mammary tumor xenograft in nude mice after administering 3 injections (intra peritoneally) at a dose of 300 mg/kg; format: functional, Homo sapiens; outline: as §4
# [47] = system: A549; assay: Evaluated for the antineoplastic activity against A549 lung (nonsmall cell) tumor xenograft in nude mice after administering 3 injections (intra peritoneally) at a dose of 100 mg/kg; format: functional, Homo sapiens; outline: as §4
structure (smiles),measurement,setting,value
CC(=O)N(C)/N=N\CCCl,IC50,[1],18 µM
same,T/C,[2],157%
same,IC50,[3],35 µM
same,IC50,[4],60 µM
same,IC50,[5],15 µM
same,IC50,[6],20 µM
same,IC50,[7],26 µM
same,T/C,[8],257%
same,IC50,[9],32 µM
same,IC50,[10],26 µM
same,IC50,[11],50 µM
same,IC50,[12],18 µM
same,IC50,[13],44 µM
same,IC50,[14],18 µM
same,IC50,[15],26 µM
same,IC50,[16],18 µM
same,IC50,[17],42 µM
same,IC50,[18],25 µM
same,IC50,[19],18 µM
same,IC50,[20],60 µM
same,IC50,[21],20 µM
same,IC50,[22],25 µM
same,IC50,[23],60 µM
same,IC50,[24],8 µM
same,IC50,[25],15 µM
same,IC50,[26],17 µM
same,T/C,[27],217%
same,IC50,[28],12 µM
same,IC50,[29],15 µM
same,IC50,[30],24 µM
C/N=N\N(C)C(=O)NC,IC50,[1],37 µM
same,IC50,[3],50 µM
same,IC50,[4],70 µM
same,T/C,[31],-34%
same,IC50,[5],20 µM
same,IC50,[6],24 µM
same,T/C,[32],186%
same,T/C,[33],154%
same,IC50,[7],60 µM
same,T/C,[34],132%
same,T/C,[35],-55%
same,T/C,[36],188%
same,IC50,[9],42 µM
same,IC50,[10],38 µM
same,IC50,[11],46 µM
same,IC50,[12],35 µM
same,IC50,[13],65 µM
same,T/C,[37],131%
same,IC50,[14],33 µM
same,IC50,[15],55 µM
same,IC50,[16],24 µM
same,T/C,[38],15%
same,IC50,[17],50 µM
same,T/C,[39],158%
same,IC50,[18],40 µM
same,IC50,[19],35 µM
same,IC50,[20],75 µM
same,T/C,[40],136%
same,T/C,[41],230%
same,IC50,[21],22 µM
same,T/C,[42],146%
same,T/C,[43],177%
same,IC50,[22],22 µM
same,IC50,[23],70 µM
same,IC50,[24],19 µM
same,IC50,[25],30 µM
same,T/C,[44],-27%
same,IC50,[26],37 µM
same,IC50,[28],9 µM
same,IC50,[29],30 µM
same,T/C,[45],6%
same,T/C,[46],-13%
same,T/C,[47],8%
same,IC50,[30],35 µM
